Assay results from different studies.
Compare with care: the assays were run in different laboratories. In brackets after ≈: the same amount, converted by molar mass.
Organism: Staphylococcus aureus

| Compound | assay | test system | setting | quantity | result |
| --- | --- | --- | --- | --- | --- |
| CC(=O)NC[C@H]1CN(c2ccc(N3CCOCC3)c(F)c2)C(=O)O1 | microbial growth, broth dilution | MRSA | – | MIC | 1 µg/mL |
| O=C/C=C/c1ccccc1 | microbial growth, well diffusion | MTCC96 | 1000 µg/mL, 18 h | inhibition zone | 8 mm |
| COc1cccc(OC)c1C(=O)N[C@@H]1C(=O)N2[C@@H]1SC(C)(C)[C@@H]2C(=O)O | microbial growth, broth dilution | ATCCBAA44 | drug-resistant strain | MIC | > 64 µg/mL |
| C[C@@H](N)[C@H](O)CCCCCCCC(=O)CCCCCCCCCCCCCC[C@@H](O[C@@H]1O[C@H](CO)[C@H](O)[C@H](O)[C@H]1O)[C@@H](C)N | microbial growth, resazurin | ATCC12600 | 50 µM | inhibition | 99% |
| O=C(O)c1cn(C2CC2)c2cc(N3CCNCC3)c(F)cc2c1=O | microbial growth, broth dilution | ATCC33591 MRSA | 16 h, drug-resistant strain | MIC | 6.25 µM |
| C[C@@H]1C[C@@H]([C@H](O)CC2CC(=O)NC(=O)C2)C(=O)[C@@H](C)C1 | microbial growth, broth dilution | ATCC6538 | – | MIC | 28 µg/mL |
| C[C@H]1COc2c(N3CCN(C)CC3)c(F)cc3c(=O)c(C(=O)O)cn1c23 | microbial growth | MRSA | drug-resistant strain | MIC | 0.25 µg/mL |
| CN1C(=S)N(c2ccccc2)C(=O)/C1=C1/C(=O)N(C)c2ccc(Cl)cc21 | microbial growth, broth dilution | ATCC43300 MRSA | – | MIC | 2.4 µg/mL |
| CCOC(=O)/C=C1/SC(N/N=C/c2c(-c3ccc(F)cc3)nc3ncccn23)=NC1=O | microbial growth, well diffusion | ATCC23235 | 100 µg/mL | inhibition zone | 10 mm |
| COc1ccc2c(c1OC)CN1CCc3cc4c(cc3C1C2)OCO4 (stereo not shown) | microbial growth | – | 24 h | MIC50 | > 1600 µM |
| CN[C@H](CC(C)C)C(=O)N[C@H]1C(=O)N[C@@H](CC(N)=O)C(=O)N[C@H]2C(=O)N[C@H]3C(=O)N[C@H](C(=O)N[C@H](C(=O)O)c4cc(O)cc(O)c4-c4cc3ccc4O)[C@H](O)c3ccc(c(Cl)c3)Oc3cc2cc(c3O[C@@H]2O[C@H](CO)[C@@H](O)[C@H](O)[C@H]2O[C@H]2C[C@](C)(N)[C@H](O)[C@H](C)O2)Oc2ccc(cc2Cl)[C@H]1O | microbial growth, broth dilution | ATCCBAA44 | drug-resistant strain | MIC | 1 µg/mL |
| CCc1ccc(N2C(=O)/C(=C3/C(=O)N(C)c4ccc(Cl)cc43)NC2=S)cc1 | microbial growth, broth dilution | ATCC43300 MRSA | – | MIC | 9.2 µg/mL |
| O=C(O)c1cn(C2CC2)c2cc(N3CCNCC3)c(F)cc2c1=O | microbial growth, well diffusion | ATCC23235 | 100 µg/mL | inhibition zone | 36 mm |
| Cc1onc(-c2ccccc2)c1C(=O)N[C@@H]1C(=O)N2[C@@H]1SC(C)(C)[C@@H]2C(=O)O | microbial growth | MRSA | drug-resistant strain | MIC | > 4 µg/mL |
| CC(=O)NC[C@H]1CN(c2ccc(N3CCOCC3)c(F)c2)C(=O)O1 | microbial killing | ATCC43300 MRSA | – | MBC | 40.6 µg/mL (≈ 120 µM) |
| CN(C)[C@@H]1C(O)=C(C(N)=O)C(=O)[C@@]2(O)C(O)=C3C(=O)c4c(O)cccc4[C@@](C)(O)[C@H]3C[C@@H]12 | microbial growth, broth dilution | ATCC33591 MRSA | 16 h, drug-resistant strain | MIC | 100 µM |
